Assay outcomes deposited in PubChem BioAssay by Sanford-Burnham Center for Chemical Genomics.
XBP1 UPR activ – adaptive UPR (XBP1) activation. 0.33% of 330,000 active. CHO-XBP1 luciferase reporter, IRE1-XBP1 UPR activation, luminescence; percent of tunicamycin response, DMSO as zero. activation, % at 20 µM;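 active = versus positive control, 20 µM dose yields 30% or more activation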;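 also: 100% = tunicamycin at 10 µg/mL and 0% = DMSO only wells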
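Assay system: CHO-XBP1 luciferase reporter cells; Schedule: 6 h treatment, 37 °C; Detection: glow luminescence from Steady-Glo reagent; Benchmarks: high control tunicamycin 10 µg/mL final, low control DMSO vehicle only.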
Apaf1 inhib – human Apaf-1 inhibition; O14727; reconstituted apoptosome caspase-3 activity, DEVD-Rh110 fluorescence; inhibition, % at 20 µM; 0.71% of 330,000 active; active = inhibition of at least 40% at 20 µM;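 also: plate controls were DMSO wells for no effect and DEVD-CHO caspase inhibitor wells for full effect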
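System: Apoptosome proteins | Medium: Hepes pH 7.5 with detergent and BSA | Also added: Cytochrome c trigger plus (Z-DEVD)2-Rh110 caspase-3 substrate | Incubation: 30 min compound preincubation, 50 min activation, room temperature | Detection: Rhodamine 110 fluorescence at Ex 480/Em 540 nm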
UBC13 polyUb – blocks human UBC13 polyubiquitin chain formation | P61088 | TR-FRET | inhibition, % at 20 µM | 0.47% of 330,000 active; in the data active = inhibition above about 45%, passing the limit was not always enough
Target sequence (P61088 whole entry, looked up): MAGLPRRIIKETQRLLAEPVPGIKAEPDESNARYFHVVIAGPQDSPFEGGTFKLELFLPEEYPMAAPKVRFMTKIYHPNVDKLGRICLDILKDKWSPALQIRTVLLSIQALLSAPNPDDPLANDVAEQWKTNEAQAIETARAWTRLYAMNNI
CHOP UPR activ – activators of apoptotic arm of unfolded protein response (CHOP); CHO-CHOP luciferase reporter, UPR activation, luminescence; percent of tunicamycin response over DMSO baseline; activation, % at 10 µM; 0.34% of 330,000 active; AID 449763;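 active = at 10 µM dose, activation of 40% or more, normalized to positive control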;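 also: 100% = tunicamycin at 10 µg/mL and 0% = DMSO alone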
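Evaluation: % reporter activation, DMSO baseline versus tunicamycin full activation; System: CHO-CHOP luciferase reporter cell line; Input: 500 cells/well; Incubation: 6 h compound treatment, 37 °C; Measured by: Steady-Glo luciferase luminescence; Dosing: one dose, 10 µM in 0.5% DMSO; Buffer or medium: F12 medium, 10% FBS; Benchmarks: positive tunicamycin 10 µg/mL, negative DMSO alone.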
Mdm2-MdmX inh – human Mdm2/MdmX binding inhibition; SaOS-2 split-luciferase Mdm2/MdmX complementation, luminescence; 3% of 330,000 active; inhibition, % at 8 µM; O15151+Q00987;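 active = inhibition of at least 50% at 8 µM in the primary screen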
Mdm2-MdmX conf – human Mdm2/MdmX binding inhibition, confirmed. shares compounds with Mdm2-MdmX inh. luminescent assay. inhibition, % at 8 µM. 55% of 10,000 active; in the data active = inhibition above about 40%
FLuc counter – full-length luciferase inhibition in Mdm2/MdmX counter-screen; shares compounds with Mdm2-MdmX inh; SaOS-2 full-length luciferase counterscreen, luminescence; inhibition, % at 8 µM; 77% of 6,200 active;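 active = mean inhibition at 8 µM reaching about 37%, which flags the compound as non-specific, limit read from the data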;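 also: p53-null SaOS-2 cells with luciferase driven by a doxycycline-inducible promoter; compound on cells about two nights before reading with doxycycline added after day one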
Numbers without * were called inactive; x = not tested or not shown. Sampled rows, rich in hits. Any-hit rate of the full collection: about 4.1%.

SMILES	XBP1 UPR activ	Apaf1 inhib	UBC13 polyUb	CHOP UPR activ	Mdm2-MdmX inh	Mdm2-MdmX conf	others
O=C(NCC(=O)N1CCN(S(=O)(=O)c2ccccc2)CC1)c1ccc(Br)o1	-5.0	4.9	2.1	0.5	11.2	x
CCCn1nc(C(=O)NNC(=O)c2cccc(C)c2)c2ccccc2c1=O	1.6	5.0	-5.5	-0.5	-14.5	x
C[n+]1c2n(c3ccccc31)N=C(c1ccc(-c3ccccc3)cc1)CS2	16.4	26.6	16.9	12.6	80.3*	61.3*	FLuc counter=25.5
Cc1ccc(C(=O)N/N=C/c2cc(Br)ccc2O)cn1	24.9	-5.6	-20.3	-1.6	50.7*	31.1
CN(CC(=O)Nc1ccc(Cl)c(C(F)(F)F)c1)C(=O)CCc1nc2ccccc2c(=O)[nH]1	1.9	-15.8	3.2	-0.5	53.7*	24.1
COc1cccc(CC(=O)OCC(=O)NCCc2ccc(F)cc2)c1	-0.4	4.9	1.3	-0.6	0.7	x
N#C/C(C(=O)NCc1ccccc1)=C1/N=C(NC(=O)c2ccco2)c2ccccc21	3.1	11.4	-15.6	-0.4	65.3*	10.3
CCOC(=O)c1c(NC(=O)COc2ccccc2)sc2c1CC(C)(C)NC2(C)C	11.2	8.9	39.9	-1.4	77.0*	41.4*	FLuc counter=54.4*
COC(=O)CSC1=C(C#N)C(c2ccc(C)o2)CC(=O)N1 (stereo unspecified)	-2.6	-2.8	3.2	2.2	58.4*	46.9*	FLuc counter=72.7*
CC1CCC(NC(=O)C2CCC(CNS(=O)(=O)c3cccc4nsnc34)CC2)CC1 (stereo unspecified)	-0.4	-2.8	2.0	0.0	56.5*	-5.0
COc1ccc(NC(=O)C2CC(=O)N/C(=N/N=C/c3ccccc3)S2)cc1 (stereo unspecified)	0.0	-23.1	-12.3	-0.2	79.2*	59.2*	FLuc counter=90.7*
O=C(Nc1cccc(-c2nc3ccccc3s2)c1)c1cc(-n2cnnc2)ccc1Cl	12.8	18.8	15.7	7.7	7.1	x
NC(=O)c1nsc(C(=O)N(c2ccccc2)C(C(=O)NCC2CCCO2)c2cccs2)c1N (stereo unspecified)	-1.0	-11.4	39.5	-1.6	-13.2	x
Cn1c(N)c(C(=O)COC(=O)C2(c3ccc(Cl)cc3)CCCC2)c(=O)n(C)c1=O	-3.2	26.4	2.1	2.3	27.5	x
O=C(NNC(=O)c1ccccc1OCc1ccccc1)c1ccccc1O	0.3	0.6	-12.2	-0.7	64.1*	69.7*	FLuc counter=34.8
CCN(CC)S(=O)(=O)c1ccc2c(c1)N(CC(=O)Nc1ccc(NC(C)=O)cc1)C(=O)CO2	2.5	-4.5	5.1	1.7	5.6	x
Cc1nn(-c2ccccc2)nc1C(=O)Nc1nnc(C(F)(F)F)s1	0.4	19.7	29.4	4.7	16.3	x
COc1ccc(NC(=O)c2nnn(CC(=O)Nc3ccc4c(c3)OCO4)c2N)c(OC)c1	0.1	-2.3	-11.8	4.6	52.3*	-16.4
Cc1cc(C)cc(NC(=S)N2CCN(S(=O)(=O)c3ccccc3)CC2)c1	-2.7	6.5	-4.3	0.4	17.1	x
Cc1ccc(S(=O)(=O)NCC(=O)N2CCN(c3ccc(F)cc3)CC2)cc1	-3.3	-4.3	-6.0	1.2	31.0	x
Cc1cc(C)n(-c2nc3ccccc3c(=O)n2OCC#N)n1	6.4	-3.4	-0.8	15.3	65.9*	49.0*	FLuc counter=45.7*
